Assay results pooled from the literature.
Compare with care: the assays were run in different laboratories.
CYP3A7: Cytochrome P450 3A7 (CYP3A7, Homo sapiens, UniProt P24462)

SMILES	tested on	assay	test system	setting	measurement	result
COc1c(-c2ccc3cc(NS(C)(=O)=O)ccc3c2)cc(-n2ccc(=O)[nH]c2=O)cc1C(C)(C)C	CYP3A7	enzyme activity, inhibitor, fluorescence		20 µM, 10 min, pH 7.4	inhibition	≥ 50%
N#Cc1cnn2c(NC3CC(F)(F)C3)cc(Nc3cccc(-n4cnnc4)c3)nc12		metabolic stability	male CD-1 mouse, liver microsomes	5 µM, 30 min, pH 7.4	compound remaining	75%
O=[N+]([O-])c1ccccc1/C=N/c1c(-c2ccccc2)nc2ccc(Cl)cn12	MT4	cell growth or viability, MTT		5 days	CC50	> 125 µg/mL
Cc1cnc(C(=O)N[C@H]2CCCCC/C=C\[C@@H]3C[C@@]3(C(=O)NS(=O)(=O)C3CC3)NC(=O)[C@@H]3C[C@@H](Oc4nc5ccccc5c5ccccc45)CN3C2=O)cn1	CYP3A7	enzyme activity, inhibitor		pH 7.4, with preincubation	KI (inactivation)	4.66 µM
C[C@@H](N)CN(C)c1ccc(Nc2cc(NC3CC3)n3ncc(C#N)c3n2)cc1-n1cnnc1		metabolic stability	male CD-1 mouse, liver microsomes	5 µM, 30 min, pH 7.4	compound remaining	84%
COC[C@H]1C[C@@H](c2ncc(-c3ccc4c(c3)COc3cc5c(ccc6nc([C@@H]7CC[C@H](C)N7C(=O)[C@@H](NC(=O)OC)C(C)C)[nH]c65)cc3-4)[nH]2)N(C(=O)[C@H](NC(=O)OC)c2ccccc2)C1	CYP3A7	enzyme activity, inhibitor, fluorescence		20 µM, 10 min, pH 7.4	inhibition	≥ 50%
O=[N+]([O-])c1ccc(/C=N/c2c(-c3ccccc3)nc3ccc(Cl)cn23)cc1	MT4	cell growth or viability, MTT		5 days	CC50	> 125 µg/mL
Cc1ccc(Cn2cc(C(=O)NN)c(=O)c3cc(Oc4ccccc4)ccc32)cc1		metabolic stability	male rat, liver microsomes	1 µM, 30 min	compound remaining	> 99%
N#Cc1cnn2c(NC3CC3)cc(Nc3cc(-n4cnnc4)ccc3F)nc12		metabolic stability	male CD-1 mouse, liver microsomes	5 µM, 30 min, pH 7.4	compound remaining	100%
O=c1[nH]cnc2c1ncn2[C@H]1CC[C@@H](CO)O1	MT4	cell growth or viability, MTT		5 days	CC50	> 50 µg/mL
CCN(CCN)c1ccc(Nc2cc(NC3CC3)n3ncc(C#N)c3n2)cc1-n1cnnc1		metabolic stability	male CD-1 mouse, liver microsomes	5 µM, 30 min, pH 7.4	compound remaining	92%
N#C[C@@]12C[C@@H]1[C@@H](n1cnc3c(N[C@@H](C4CCC4)C4CC4)nc(I)nc31)[C@H](O)[C@@H]2O		metabolic stability	rat, liver microsomes	1 h	compound remaining	72.9%
